Source: ChEMBL document CHEMBL5303300, “EUbOPEN Chemogenomics Library - Multiplex” (2023)
Where “and” joins values, the source holds several entries; their conditions need not be identical. Equal entries are not always repeated.

What was measured:
HEK-293T = assay: Multiplex assay against HEK293T; format: toxicity, cell-based; details: human, number of replicates 2
Summary of the method: (§1)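 Live cells were stained at seeding with Hoechst33342, BioTracker Green Microtubule Cytoskeleton Dye, MitoTracker Red and Annexin V Alexa Fluor 680. Following compound addition, they were imaged on a CQ1 microscope at 37°C and 5% CO2 and gated by CellPathfinder machine learning into Hoechst high-intensity objects or normal cells, with normal cells split into healthy, pyknosed or fragmented nuclei and pyknosed cells into mitotic or apoptotic. Tubulin, mitochondrial-mass and membrane-permeability phenotypes are per cents of healthy-nucleus cells.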

U2OS = assay: Multiplex assay against U2OS; format: toxicity, cell-based; details: human, number of replicates 2; summary of the method: as §1
[1] = 12 h, 1 µM, compound concentration 1 uM
[2] = 12 h, 10 µM, compound concentration 10 uM
[3] = 24 h, 1 µM, compound concentration 1 uM
[4] = 24 h, 10 µM, compound concentration 10 uM
[5] = 48 h, 1 µM, compound concentration 1 uM
[6] = 48 h, 10 µM, compound concentration 10 uM

In the case of `N[C@@H]1c2cccnc2[C@H](OC(=O)N2CCC(n3c(=O)[nH]c4ncccc43)CC2)CC[C@H]1c1cccc(F)c1F` [RIMEGEPANT], the “Population Apoptotic (%)” value (HEK-293T; [1]) is reported as 64% and 44%, the “Population Fragmented Nuclei (%)” value (HEK-293T; [1]) is reported as 4% and 5% and the “Population Healthy Nuclei (%)” value (HEK-293T; [1]) is reported as 78% and 83%. For the same compound, the “Population Hoechst High Intensity Objects (%)” value (HEK-293T; [1]) was 14% and 10%, the “Population Membrane Permeable-Phenotype (%)” value (HEK-293T; [1]) was 3% and 1% and the “Population Mitochondria Different-Phenotype (%)” value (HEK-293T; [1]) was 18% and 17%. The “Population Mitotic Cells (%)” value (HEK-293T; [1]) was 35% and 55%, the “Population Normal (%)” value (HEK-293T; [1]) was 85% and 89% and the “Population Pyknosed Nuclei (%)” value (HEK-293T; [1]) was 17% and 10%. For the same compound, the “Population Tubulin-Different-Phenotype (%)” value (HEK-293T; [1]) was 47%, the “Total Cell Count” value (HEK-293T; [1]) was 573 and 694 and the “Population Apoptotic (%)” value (HEK-293T; [2]) was 40% and 46%. The “Population Fragmented Nuclei (%)” value (HEK-293T; [2]) was 4%, the “Population Healthy Nuclei (%)” value (HEK-293T; [2]) was 83% and 84% and the “Population Hoechst High Intensity Objects (%)” value (HEK-293T; [2]) was 5% and 6%. For the same compound, the “Population Membrane Permeable-Phenotype (%)” value (HEK-293T; [2]) was 1% and 4%, the “Population Mitochondria Different-Phenotype (%)” value (HEK-293T; [2]) was 49% and 18% and the “Population Mitotic Cells (%)” value (HEK-293T; [2]) was 60% and 53%. For the same compound, the “Population Normal (%)” value (HEK-293T; [2]) was 94% and 93%, the “Population Pyknosed Nuclei (%)” value (HEK-293T; [2]) was 12% and 11% and the “Population Tubulin-Different-Phenotype (%)” value (HEK-293T; [2]) was 98% and 82%. For the same compound, the “Total Cell Count” value (HEK-293T; [2]) was 526 and 617, the “Population Apoptotic (%)” value (HEK-293T; [3]) was 56% and 37% and the “Population Fragmented Nuclei (%)” value (HEK-293T; [3]) was 7% and 6%. The “Population Healthy Nuclei (%)” value (HEK-293T; [3]) was 75% and 85%, the “Population Hoechst High Intensity Objects (%)” value (HEK-293T; [3]) was 11% and 8% and the “Population Membrane Permeable-Phenotype (%)” value (HEK-293T; [3]) was 0% and 1%. The “Population Mitochondria Different-Phenotype (%)” value (HEK-293T; [3]) was 5% and 4%, the “Population Mitotic Cells (%)” value (HEK-293T; [3]) was 43% and 62% and the “Population Normal (%)” value (HEK-293T; [3]) was 88% and 91%. For the same compound, the “Population Pyknosed Nuclei (%)” value (HEK-293T; [3]) was 17% and 7%, the “Population Tubulin-Different-Phenotype (%)” value (HEK-293T; [3]) was 18% and 20% and the “Total Cell Count” value (HEK-293T; [3]) was 820 and 1035. For the same compound, the “Population Apoptotic (%)” value (HEK-293T; [4]) was 48% and 36%, the “Population Fragmented Nuclei (%)” value (HEK-293T; [4]) was 9% and 8% and the “Population Healthy Nuclei (%)” value (HEK-293T; [4]) was 84% and 83%. For the same compound, the “Population Hoechst High Intensity Objects (%)” value (HEK-293T; [4]) was 8%, the “Population Membrane Permeable-Phenotype (%)” value (HEK-293T; [4]) was 5% and 2% and the “Population Mitotic Cells (%)” value (HEK-293T; [4]) was 51% and 63%. The “Population Normal (%)” value (HEK-293T; [4]) was 91%, the “Population Pyknosed Nuclei (%)” value (HEK-293T; [4]) was 6% and 7% and the “Population Tubulin-Different-Phenotype (%)” value (HEK-293T; [4]) was 91% and 67%. The “Total Cell Count” value (HEK-293T; [4]) was 709 and 978, the “Population Apoptotic (%)” value (HEK-293T; [5]) was 26% and 9% and the “Population Fragmented Nuclei (%)” value (HEK-293T; [5]) was 12% and 16%. The “Population Healthy Nuclei (%)” value (HEK-293T; [5]) was 82% and 80%, the “Population Hoechst High Intensity Objects (%)” value (HEK-293T; [5]) was 7% and 8% and the “Population Membrane Permeable-Phenotype (%)” value (HEK-293T; [5]) was 4% and 5%. For the same compound, the “Population Mitochondria Different-Phenotype (%)” value (HEK-293T; [5]) was 0%, the “Population Mitotic Cells (%)” value (HEK-293T; [5]) was 73% and 90% and the “Population Normal (%)” value (HEK-293T; [5]) was 92% and 91%. The “Population Pyknosed Nuclei (%)” value (HEK-293T; [5]) was 4% and 2%, the “Population Tubulin-Different-Phenotype (%)” value (HEK-293T; [5]) was 7% and 8% and the “Total Cell Count” value (HEK-293T; [5]) was 2054 and 2768. The “Population Apoptotic (%)” value (HEK-293T; [6]) was 34% and 14%, the “Population Fragmented Nuclei (%)” value (HEK-293T; [6]) was 14% and the “Population Healthy Nuclei (%)” value (HEK-293T; [6]) was 82%. The “Population Hoechst High Intensity Objects (%)” value (HEK-293T; [6]) was 8% and 10%, the “Population Membrane Permeable-Phenotype (%)” value (HEK-293T; [6]) was 6% and the “Population Mitochondria Different-Phenotype (%)” value (HEK-293T; [6]) was 9% and 1%. For the same compound, the “Population Mitotic Cells (%)” value (HEK-293T; [6]) was 65% and 85%, the “Population Normal (%)” value (HEK-293T; [6]) was 91% and 89% and the “Population Pyknosed Nuclei (%)” value (HEK-293T; [6]) was 2% and 3%. The “Population Tubulin-Different-Phenotype (%)” value (HEK-293T; [6]) was 83% and 44%, the “Total Cell Count” value (HEK-293T; [6]) was 1243 and 2004 and the “Population Apoptotic (%)” value (U2OS; [1]) was 40% and 54%. For the same compound, the “Population Fragmented Nuclei (%)” value (U2OS; [1]) was 11% and 5%, the “Population Healthy Nuclei (%)” value (U2OS; [1]) was 79% and 84% and the “Population Hoechst High Intensity Objects (%)” value (U2OS; [1]) was 0%. For the same compound, the “Population Membrane Permeable-Phenotype (%)” value (U2OS; [1]) was 0% and 4%, the “Population Mitochondria Different-Phenotype (%)” value (U2OS; [1]) was 0% and 1% and the “Population Mitotic Cells (%)” value (U2OS; [1]) was 60% and 45%. For the same compound, the “Population Normal (%)” value (U2OS; [1]) was 100%, the “Population Pyknosed Nuclei (%)” value (U2OS; [1]) was 9% and the “Population Tubulin-Different-Phenotype (%)” value (U2OS; [1]) was 90% and 65%. The “Population Apoptotic (%)” value (U2OS; [2]) was 60% and 51%, the “Population Fragmented Nuclei (%)” value (U2OS; [2]) was 0% and 5% and the “Population Healthy Nuclei (%)” value (U2OS; [2]) was 88% and 83%. For the same compound, the “Population Hoechst High Intensity Objects (%)” value (U2OS; [2]) was 0%, the “Population Membrane Permeable-Phenotype (%)” value (U2OS; [2]) was 0% and 8% and the “Population Mitochondria Different-Phenotype (%)” value (U2OS; [2]) was 8% and 11%. The “Population Mitotic Cells (%)” value (U2OS; [2]) was 40% and 48%, the “Population Normal (%)” value (U2OS; [2]) was 100% and the “Population Pyknosed Nuclei (%)” value (U2OS; [2]) was 11% and 10%. The “Population Tubulin-Different-Phenotype (%)” value (U2OS; [2]) was 37% and 34%, the “Population Apoptotic (%)” value (U2OS; [3]) was 50% and 57% and the “Population Fragmented Nuclei (%)” value (U2OS; [3]) was 7% and 3%. The “Population Healthy Nuclei (%)” value (U2OS; [3]) was 82% and 86%, the “Population Hoechst High Intensity Objects (%)” value (U2OS; [3]) was 0% and the “Population Membrane Permeable-Phenotype (%)” value (U2OS; [3]) was 2% and 4%. For the same compound, the “Population Mitochondria Different-Phenotype (%)” value (U2OS; [3]) was 0% and 2%, the “Population Mitotic Cells (%)” value (U2OS; [3]) was 50% and 42% and the “Population Normal (%)” value (U2OS; [3]) was 100%. For the same compound, the “Population Pyknosed Nuclei (%)” value (U2OS; [3]) was 10% and 9% and the “Population Tubulin-Different-Phenotype (%)” value (U2OS; [3]) was 87% and 71%.
